In ChEMBL document CHEMBL2380254, “Optimization of tocotrienols as antiproliferative and antimigratory leads” (Eur J Med Chem, 2013):

Assays:
LOX IMVI = test: Growth inhibition of human LOXIMVI cells after 48 hrs by sulforhodamine B assay; assay type: functional
Summary of the method: (§1)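 NCI-60 screen: cells in RPMI 1640 with 5% FBS and 2 mM glutamine, 5000–40,000 cells/well, preincubated 24 h. Five concentrations (10-fold dilutions; 100 to 0.001 µM) applied for 48 h at 37 °C. TCA fixation, SRB stain, absorbance at 515 nm. Time-zero plates included; GI50 where 100×(T−T0)/(C−T0)=50.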

NCI-H322M = test: Growth inhibition of human NCI-H322M cells assessed as cell growth at 10 uM after 48 hrs by sulforhodamine B assay; assay type: functional; settings: read-out: Activity
Summary of the method: (§2)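 Single-dose NCI-60 screen: adherent cells in RPMI 1640 with 5% FBS were exposed to 10 µM for 48 h at 37 °C after a 24 h preincubation. They were fixed in situ with cold TCA (10% final), stained with 0.4% SRB in 1% acetic acid, solubilized in 10 mM Tris base, and read at 515 nm. Percent growth was taken relative to time-zero and control plates.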

U-251 = test: Growth inhibition of human U251 cells assessed as cell growth at 10 uM after 48 hrs by sulforhodamine B assay; assay type: functional; settings: U-251, 48 h, read-out: Activity
Summary of the method: (§3)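 Single-dose NCI-60 test at 10 µM. Cells were grown in RPMI 1640 with 5% FBS and 2 mM L-glutamine, preincubated 24 h, with T0 plates TCA-fixed. Exposure was 48 h at 37 °C, 5% CO2. Cells were fixed with cold TCA (final 10%, 4 °C, 60 min), stained with SRB and read at 515 nm. Percent growth was taken relative to T0 and untreated control; negative values denote cell kill.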

DU-145 = test: Growth inhibition of human DU145 cells assessed as cell growth at 10 uM after 48 hrs by sulforhodamine B assay; assay type: functional; settings: DU-145, 48 h, read-out: Activity
Summary of the method: (§4)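 NCI-60 single-dose screen at 10 µM: cells in RPMI 1640 with 5% FBS, preincubated 24 h, then exposed 48 h at 37 °C. TCA fixation (16% final for suspension cells), SRB staining, absorbance 515 nm. Percent growth relative to time-zero and untreated control plates; negative values indicate cell kill.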

[1] = Growth inhibition of human Hs 578T cells assessed as cell growth at 10 uM after 48 hrs by sulforhodamine B assay; assay type: functional; settings: read-out: Activity; summary of the method: as §4
[2] = Growth inhibition of human HCC2998 cells assessed as cell growth at 10 uM after 48 hrs by sulforhodamine B assay; assay type: functional; settings: HCC 2998, 48 h, read-out: Activity; summary of the method: as §4
MDA-MB-468 = test: Growth inhibition of human MDA-MB-468 cells assessed as cell growth at 10 uM after 48 hrs by sulforhodamine B assay; assay type: functional; settings: MDA-MB-468, 48 h, read-out: Activity; summary of the method: as §2
RPMI-8226 = test: Growth inhibition of human RPMI8226 cells after 48 hrs by sulforhodamine B assay; assay type: functional; settings: RPMI-8226, 48 h
Summary of the method: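 NCI-60 suspension lines in RPMI 1640 with 5% FBS and 2 mM L-glutamine, preincubated 24 h. A five-concentration 10-fold series (0.001–100 µM) was given for 48 h at 37 °C. Settled cells were fixed with 80% TCA (16% final), stained with SRB, and read at 515 nm. GI50 was taken where 100×(T−T0)/(C−T0)=50, with T0 plates fixed at drug addition.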

SF-539 = test: Growth inhibition of human SF539 cells after 48 hrs by sulforhodamine B assay; assay type: functional; settings: SF-539, 48 h
Summary of the method: (§5)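 NCI-60 panel cells grown in RPMI 1640 with 5% FBS and 2 mM L-glutamine, seeded at 5000–40,000 cells/well and preincubated 24 h. Five 10-fold dilutions (0.001–100 µM) from DMSO stocks were added for 48 h at 37 °C. Adherent cells were fixed with cold TCA (10% final) for 60 min at 4 °C, stained with 0.4% SRB, and read at 515 nm. GI50 was set where 100×(T−T0)/(C−T0)=50.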

CCRF-CEM [3] = test: Growth inhibition of human CCRF-CEM cells after 48 hrs by sulforhodamine B assay; assay type: functional; summary of the method: as §1
HOP-62 = test: Growth inhibition of human HOP62 cells after 48 hrs by sulforhodamine B assay; assay type: functional; settings: HOP-62, 48 h; summary of the method: as §1
CAKI-1 = test: Growth inhibition of human CAKI-1 cells after 48 hrs by sulforhodamine B assay; assay type: functional; settings: CAKI-1, 48 h; summary of the method: as §1
ACHN = test: Growth inhibition of human ACHN cells after 48 hrs by sulforhodamine B assay; assay type: functional; summary of the method: as §1
KM12 = test: Growth inhibition of human KM12 cells after 48 hrs by sulforhodamine B assay; assay type: functional; settings: KM12, 48 h; summary of the method: as §1
SN12C = test: Growth inhibition of human SN12C cells assessed as cell growth at 10 uM after 48 hrs by sulforhodamine B assay; assay type: functional; settings: read-out: Activity; summary of the method: as §3
MDA-MB-231 = test: Antiproliferative activity against human MDA-MB-231 cells by MTT assay; assay type: functional, cell-based
Summary of the method: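 Cells plated at 8 × 10^3/well (MDA-MB-231) or 10^4/well (MCF7) in 96-well plates. Compounds fed in media with 5% FBS (MDA-MB-231) or 1% FBS (MCF7). MTT read-out of viable cells.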

SNB-19 = test: Growth inhibition of human SNB19 cells after 48 hrs by sulforhodamine B assay; assay type: functional; settings: SNB-19, 48 h
Summary of the method: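 NCI-60 five-dose screen. Cells were grown in RPMI 1640 with 5% FBS and 2 mM L-glutamine, plated at 5000–40,000 cells/well and incubated 24 h before dosing, with T0 plates TCA-fixed. DMSO stocks were diluted to doses of […] and exposed 48 h at 37 °C, 5% CO2. Cells were fixed with cold TCA (final 10%, 60 min, 4 °C), stained with 0.4% SRB in 1% acetic acid for 10 min, solubilized in 10 mM trizma base and read at 515 nm. GI50 is where 100×(T−T0)/(C−T0)=50.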

SF-295 = test: Growth inhibition of human SF295 cells after 48 hrs by sulforhodamine B assay; assay type: functional; settings: SF-295, 48 h; summary of the method: as §5
CCRF-CEM [4] = test: Growth inhibition of human CCRF-CEM cells assessed as cell growth at 10 uM after 48 hrs by sulforhodamine B assay; assay type: functional; settings: read-out: Activity; summary of the method: as §4
UACC-62 = test: Growth inhibition of human UACC62 cells assessed as cell growth at 10 uM after 48 hrs by sulforhodamine B assay; assay type: functional; settings: UACC-62, 48 h, read-out: Activity; summary of the method: as §3
M14 = test: Growth inhibition of human M14 cells after 48 hrs by sulforhodamine B assay; assay type: functional; settings: M14, 48 h; summary of the method: as §1
RXF 393 = test: Growth inhibition of human RXF393 cells after 48 hrs by sulforhodamine B assay; assay type: functional; settings: RXF 393, 48 h; summary of the method: as §5
PC-3 = test: Growth inhibition of human PC3 cells assessed as cell growth at 10 uM after 48 hrs by sulforhodamine B assay; assay type: functional; settings: PC-3, 48 h, read-out: Activity; summary of the method: as §2
SK-MEL-28 = test: Growth inhibition of human SK-MEL-28 cells assessed as cell growth at 10 uM after 48 hrs by sulforhodamine B assay; assay type: functional; settings: SK-MEL-28, 48 h, read-out: Activity; summary of the method: as §2

Row | Compound | GI50 (LOX IMVI) | growth at 10 µM (NCI-H322M) | growth at 10 µM (U-251) | growth at 10 µM (DU-145) | growth at 10 µM [2] | growth at 10 µM (MDA-MB-468) | GI50 (RPMI-8226) | GI50 (SF-539) | GI50 (CCRF-CEM [3]) | GI50 (HOP-62) | GI50 (CAKI-1) | GI50 (ACHN) | GI50 (KM12) | growth at 10 µM (SN12C) | GI50 (SNB-19) | GI50 (SF-295) | growth at 10 µM (CCRF-CEM [4]) | growth at 10 µM (UACC-62) | GI50 (M14) | GI50 (RXF 393) | other results
1 | CC(C)=CCC/C(C)=C/CC/C(C)=C/CC[C@]1(C)CCc2c3c(c(C)c(C)c2O1)OCN(CCCCCO)C3 | 6.07 µM | 91% | 58.6% | 99.6% | 60.8% | 87.4% | 9.91 µM | 6.26 µM | 7.83 µM | 5.9 µM | 5.33 µM | 5.74 µM | 7.41 µM | 78.5% | 5.99 µM | 6.12 µM | 54.9% | 99.2% | 6.63 µM | 1.94 µM | growth at 10 µM [1]: 97.3%; IC50 (MDA-MB-231): > 50 µM; growth at 10 µM (PC-3): 71.8%; growth at 10 µM (SK-MEL-28): 99.7%
2 | CC(C)=CCC/C(C)=C/CC/C(C)=C/CC[C@]1(C)CCc2c3c(cc(C)c2O1)OCN(C1CCN(Cc2ccccc2)CC1)C3 | 0.337 µM | 19% | -66.6% | 65.3% | -36.1% | 0.33% | 0.324 µM | 1.83 µM | 0.308 µM | 1.82 µM | 1.6 µM | 1.88 µM | 0.699 µM | 1.77% | 1.61 µM | 1.88 µM | 2.34% | 93.6% | 1.89 µM | 1.22 µM | growth at 10 µM [1]: -6.43%; growth at 10 µM (PC-3): 33.2%; growth at 10 µM (SK-MEL-28): 60%
3 | CC(C)=CCC/C(C)=C/CC/C(C)=C/CC[C@]1(C)CCc2c3c(c(C)c(C)c2O1)OCN(CCCCCCO)C3 | 2.83 µM | 69.5% | -75.2% | 77% | -63.7% | -46.7% | 3.36 µM | 3.15 µM | 2.73 µM | 2.7 µM | 2.82 µM | 2.75 µM | 2.84 µM | 66.5% | 2.48 µM | 2.97 µM | 5.83% | 86.7% | 3.11 µM | 2.3 µM | growth at 10 µM [1]: 90.4%; IC50 (MDA-MB-231): > 10 µM; growth at 10 µM (PC-3): 51%; growth at 10 µM (SK-MEL-28): 63.1%
4 | CC(C)=CCC/C(C)=C/CC/C(C)=C/CC[C@]1(C)CCc2c3c(c(C)c(C)c2O1)OCN(CCCCCCCCO)C3 | 3.29 µM | 65.3% | 34% | 73.1% | -87% | -12.6% | 3.13 µM | 3.29 µM | 3.34 µM | 2.81 µM | 4.38 µM | 2.62 µM | 2.93 µM | 65.8% | 2.47 µM | 3.16 µM | 10.4% | 93.1% | 3.02 µM | 2.45 µM | growth at 10 µM [1]: 81.7%; IC50 (MDA-MB-231): > 20 µM; growth at 10 µM (PC-3): 26.8%; growth at 10 µM (SK-MEL-28): 82.9%
5 | CC(C)=CCC/C(C)=C/CC/C(C)=C/CC[C@]1(C)CCc2c3c(cc(C)c2O1)OCN(CCCO)C3 | 1.69 µM | -62.1% | -83.4% | -13.6% | -82.9% | -29% | 2.16 µM | 1.93 µM | 2.59 µM | 1.78 µM | 2.33 µM | 1.75 µM | 2.1 µM | 11.7% | 1.64 µM | 1.76 µM | 28.6% | 93% | 1.92 µM | 1.2 µM | growth at 10 µM [1]: -11.8%; IC50 (MDA-MB-231): > 10 µM; growth at 10 µM (PC-3): 50.8%; growth at 10 µM (SK-MEL-28): -50.7%
6 | COc1ccc(CCN2COc3cc(C)c4c(c3C2)CC[C@@](C)(CC/C=C(\C)CC/C=C(\C)CCC=C(C)C)O4)cc1OC | 1.77 µM | 4.19% | -71.3% | -4.93% | -87.2% | -25.4% | 3.07 µM | 1.96 µM | 3.32 µM | 1.76 µM | 3.95 µM | 1.75 µM | 2.07 µM | 37% | 1.66 µM | 2.01 µM | 0.64% | 91.7% | 1.79 µM | 1.36 µM | growth at 10 µM (PC-3): 62.1%; growth at 10 µM (SK-MEL-28): -55.6%
7 | CC(C)=CCC/C(C)=C/CC/C(C)=C/CC[C@]1(C)CCc2c3c(cc(C)c2O1)OCN(CCCCCCO)C3 | 0.636 µM | -61% | -91.9% | 10.7% | -89.1% | -84.5% | 1.11 µM | 2.37 µM | 0.866 µM | 0.877 µM | 3.79 µM | 2.29 µM | 0.609 µM | 40.3% | 0.632 µM | 0.602 µM | -20.6% | 75.8% | 0.979 µM | 0.546 µM | growth at 10 µM [1]: 29.8%; IC50 (MDA-MB-231): > 5 µM; growth at 10 µM (PC-3): -31.4%; growth at 10 µM (SK-MEL-28): -49.6%
8 | CC(C)=CCC/C(C)=C/CC/C(C)=C/CC[C@]1(C)CCc2c3c(c(C)c(C)c2O1)OCN(CCCCO)C3 | 2.22 µM | 84.8% | 14.8% | 88.8% | -61.8% | 57% | 5.15 µM | > 10 µM | 3.45 µM | 5.95 µM | > 10 µM | > 10 µM | 1.94 µM | 76.8% | 3.03 µM | 2.08 µM | 39.9% | 96.6% | 5.99 µM | 5.63 µM | growth at 10 µM [1]: 91.6%; IC50 (MDA-MB-231): 13.8 µM; growth at 10 µM (PC-3): 71.8%; growth at 10 µM (SK-MEL-28): 106%
